# From ChEMBL document CHEMBL1128331, “New antianginal nitro esters with reduced hypotensive activity. Synthesis and pharmacological evaluation of 3-[(nitrooxy)alkyl]-2H-1,3-benzoxazin-4(3H)-ones” (J Med Chem, 1995)
# How the values were obtained:
# [1] = Partition coefficient (logP); type: physicochemical; conditions: octanol/water
# Oryctolagus cuniculus [2] = species: Oryctolagus cuniculus; assay: Vasorelaxation activity in the isolated endothelium-denuded rabbit aorta; type: functional
# In short: (§1)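 Endothelium-denuded rabbit aortic strips, precontracted to a stable plateau, then given increasing concentrations cumulatively in the organ chamber; IC50 calculated from the concentration-response curves.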
# Rattus norvegicus [3] = assay: Concentration required to reduce mean arterial blood pressure in rat after intravenous administration.; type: functional; conditions: Artery
# In short: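 Male Sprague-Dawley rats (350-400 g), urethane 1.25 g/kg ip, tracheal cannula. Carotid catheter records mean arterial pressure continuously; heart rate taken from the pressure wave. Dosing through femoral vein, 1 mL/kg over 20 s. Change expressed as percent of basal; ED20 (dose giving 20% MABP fall) taken from the dose-response curve.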
# Rattus norvegicus [4] = species: Rattus norvegicus; assay: Inhibition of vasopressin-induced ECG changes in rat; type: functional
# In short: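 Urethane-anesthetized (1.25 g/kg ip) male Sprague-Dawley rats, lead II ECG. Arg8-vasopressin 1 IU/kg iv (1 mL/kg over 20 s) given 10 min after iv drug or vehicle (GTN 1 min before). T-wave rise measured in mV. 8 rats per dose; percent inhibition against mean control; ED50 from dose-effect regression line.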
# Rattus norvegicus [5] = species: Rattus norvegicus; assay: Selectivity index as the ratio of doses requires to induce a reduction in MABP and that required to prevent ECG changes.; type: functional
# In short: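 Ratio of the iv ED20 for a 20% fall in mean arterial pressure to the iv ED50 for preventing ECG changes, both measured in urethane-anesthetized rats.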
# Oryctolagus cuniculus [6] = species: Oryctolagus cuniculus; assay: Compound was tested for vasorelaxation activity in the isolated endothelium-denuded rabbit aorta; type: functional; in short: as §1
# Rattus norvegicus [7] = assay: Inhibition of methacholine-induced ECG changes in the anesthetized rat after intravenous administration.; type: functional
# In short: (§2)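 Urethane-anesthetized male Sprague-Dawley rats, lead II ECG. Methacholine 8.0 µg in 0.02 mL over 1 s delivered into coronary arteries via a tube passed through the right carotid artery into the coronary ostia; S-T elevation measured in mV. Injection repeated at intervals after a single iv or oral dose. Five rats per dose; percent inhibition over basal; ED50.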
# Rattus norvegicus [8] = assay: Inhibition of methacholine-induced ECG changes in the anesthetized rat after oral administration.; type: functional; in short: as §2
Structure (SMILES),logP [1],IC50 (Oryctolagus cuniculus [2]),ED20 (Rattus norvegicus [3]),ED50 (Rattus norvegicus [4]),Selectivity index (Rattus norvegicus [5]),IC50 (Oryctolagus cuniculus [6]),ED50 (Rattus norvegicus [7]),ED50 (Rattus norvegicus [8])
O=C1c2cc([N+](=O)[O-])ccc2OCN1CCO[N+](=O)[O-],1.57,21 nM,0.076 mg/kg,64 µg/kg,1.2,,,
O=C1c2ccc(C(F)(F)F)cc2OCN1CCO[N+](=O)[O-],2.73,,> 0.3 mg/kg,1.5 µg/kg,200,220 nM,0.082 mg/kg,> 0.3 mg/kg
CN(C)/C=N/c1ccc2c(c1)C(=O)N(CCO[N+](=O)[O-])CO2,,640 nM,1.27 mg/kg,,131,,0.0171 mg/kg,> 0.3 mg/kg
O=C1c2ccccc2OCN1CCCCCO[N+](=O)[O-],,98 nM,0.73 mg/kg,,13,,,
O=C1c2ccccc2OCN1CCCO[N+](=O)[O-],,77 nM,,,,,0.001 mg/kg,
Cc1cccc2c1OCN(CCO[N+](=O)[O-])C2=O,,360 nM,0.88 mg/kg,58.2 µg/kg,15,,,
O=C1c2cc(Cl)ccc2OCN1CCO[N+](=O)[O-],2.56,37 nM,0.088 mg/kg,107 µg/kg,0.87,,,
O=C1c2ccc(Cl)cc2OCN1CCO[N+](=O)[O-],2.56,70 nM,0.79 mg/kg,,72,,,
Cc1cccc2c1C(=O)N(CCO[N+](=O)[O-])CO2,,125 nM,0.3 mg/kg,4.6 µg/kg,65,,> 0.01 mg/kg,
Cc1ccc2c(c1)OCN(CCO[N+](=O)[O-])C2=O,2.41,110 nM,0.22 mg/kg,,17.5,,,
N#Cc1ccc2c(c1)C(=O)N(CCO[N+](=O)[O-])CO2,1.28,71 nM,> 0.3 mg/kg,,26,,,
COc1ccc2c(c1)C(=O)N(CCO[N+](=O)[O-])CO2,1.83,230 nM,> 1 mg/kg,5.1 µg/kg,421,,0.013 mg/kg,0.1 mg/kg
Cc1ccc2c(c1)C(=O)N(CCO[N+](=O)[O-])CO2,2.41,35 nM,0.037 mg/kg,6 µg/kg,8.6,,0.00041 mg/kg,0.142 mg/kg
COc1ccc2c(c1)OCN(CCO[N+](=O)[O-])C2=O,1.83,47 nM,0.29 mg/kg,2 µg/kg,147,,> 0.01 mg/kg,> 0.3 mg/kg
O=C(NCCO[N+](=O)[O-])c1cccnc1 [NICORANDIL],,,0.16 mg/kg,940 µg/kg,,,0.047 mg/kg,3 mg/kg
O=[N+]([O-])OCC(CO[N+](=O)[O-])O[N+](=O)[O-] [NITROGLYCERIN],,16 nM,0.0054 mg/kg,545 µg/kg,0.01,,0.036 mg/kg,
O=C1c2ccccc2OCN1CCO[N+](=O)[O-] [SINITRODIL],1.85,94 nM,0.19 mg/kg,2.1 µg/kg,90,,,0.118 mg/kg
